In ChEMBL document CHEMBL4622964, “Designing Dihydrofolate Reductase Inhibitors as X-ray Radiosensitizers to Reverse Radioresistance of Cervical Cancer” (ACS Med Chem Lett, 2020):
Activity calls are given as the source filed them. The calls are words filed in the database; no cut-off is given here.

Assays:
HeLa [1] = test: Induction of reactive oxygen species generation in human HeLa cells incubated with DHE for 30 mins and measured up to 30 mins by fluorescence microscopic analysis; assay type: functional, cell-based
Method in brief: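 HeLa cells pretreated with compound, with or without 4 Gy X-rays, then incubated with dihydroethidium for 30 min; red superoxide-derived fluorescence imaged by fluorescence microscopy, with observation continued over a further 30 min.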

[2] = Toxicity in BALB/c mouse xenografted with human HeLa cells assessed as heart damage at 4 mg/kg, iv administered for every 3 days for 21 days and measured after 24 hrs post last dose in presence of 4 Gy X-ray irradiation by H and E staining based light microscopic analysis; assay type: organism-based; details: in vivo
Method in brief: (§1)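 HeLa-tumor-bearing nude mice dosed at 4 mg/kg iv every 3 days for 21 days, alone or with X-rays; euthanized 24 h after last injection; heart, liver, lungs, kidneys and spleen sectioned and stained with H&E.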

[3] = Toxicity in BALB/c mouse xenografted with human HeLa cells assessed as kidney damage by measuring effect on uric acid level at 4 mg/kg, iv administered every 3 days for 21 days; assay type: organism-based; details: in vivo
Method in brief: (§2)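 HeLa xenograft nude mice dosed at 4 mg/kg iv every 3 days over 21 days, alone or with X-rays; blood collected 24 h after last injection for serum biochemistry: ALT, AST (liver), BUN and uric acid (kidney).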

[4] = Toxicity in BALB/c mouse xenografted with human HeLa cells assessed as kidney damage at 4 mg/kg, iv administered for every 3 days for 21 days and measured after 24 hrs post last dose by H and E staining based light microscopic analysis; assay type: organism-based; details: in vivo; method in brief: as §1
HeLa [5] = test: Induction of mitochondrial dysfunction in human HeLa cells assessed as increase in mitochondrial fission at 1 uM after 24 hrs in presence of 4 Gy X-ray irradiation by DAPI staining based fluorescence microscopic analysis; assay type: functional, cell-based
Method in brief: (§3)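 HeLa cells treated with 1 μM compound, without or with 4 Gy X-rays; mitochondrial morphology imaged by fluorescence microscopy after MitoTracker and DAPI co-staining.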

[6] = Toxicity in BALB/c mouse xenografted with human HeLa cells assessed as kidney damage by measuring effect on BUN level at 4 mg/kg, iv administered every 3 days for 21 days; assay type: organism-based; details: in vivo; method in brief: as §2
HeLa [7] = test: Induction of mitochondrial dysfunction in human HeLa cells assessed as change in mitochondrial membrane potential at 1 uM incubated for 24 hrs in presence of 4 Gy X-ray irradiation by JC1 staining based flow cytometry (reference value: 4.9%); assay type: functional
Method in brief: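 Mitochondrial membrane potential was assessed by JC-1 flow cytometry in HeLa cells treated at 1 μM without or with 4 Gy X-rays. Green fluorescence gives the proportion of cells with lost ΔΨm.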

HeLa [8] = test: Induction of cell cycle arrest in human HeLa cells assessed as accumulation at G2/M phase at 1 uM after 48 hrs in presence of 4 Gy X-ray radiation by propidium iodide staining based flow cytometric analysis (reference value: 40.4%); assay type: functional
HeLa [9] = test: Induction of mitochondrial dysfunction in human HeLa cells assessed as mitochondrial fission at 1 uM after 24 hrs by DAPI staining based fluorescence microscopic analysis; assay type: functional, cell-based; method in brief: as §3
HeLa [10] = test: Effect on dihydrofolate reductase protein expression in human HeLa cell lysates at 1 to 2 uM by Western blot analysis; assay type: functional, cell-based
[11] = Safety index, ratio of IC50 for cytotoxicity against human Ect1 cells assessed as reduction in cell viability to IC50 for antiproliferative activity against human HeLa cells assessed as reduction in cell viability incubated for 12 hrs by MTT assay; assay type: toxicity, cell-based; details: Ect1 cells versus HeLa cells, read-out: Ratio IC50
Method in brief: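 Safe index SI0 from MTT assay without irradiation: IC50 in Ect1/E6E7 normal ectocervical cells divided by IC50 in HeLa cells.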

[12] = Toxicity in BALB/c mouse xenografted with human HeLa cells assessed as body weight loss at 4 mg/kg, iv administered for every 3 days and measured after 21 days in presence of 4 Gy X-ray irradiation; assay type: organism-based; details: in vivo, 504 h
Method in brief: (§4)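 HeLa-tumor-bearing nude mice given compound at 4 mg/kg by tail-vein injection every 3 days, alone or with X-rays; body weight recorded across 21 days.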

HeLa [13] = test: Ratio of IC50 for antiproliferative activity against human HeLa cells assessed as reduction in cell viability incubated for 12 hrs to IC50 for antiproliferative activity against human HeLa cells assessed as reduction in cell viability preincubated for 12 hrs followed by 4 Gy irradiation and measured after 60 hrs by MTT assay; assay type: functional
Method in brief: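 MTT viability assay in HeLa cancer cells, with the test agent alone (0 Gy) or combined with 4 Gy X-rays. IC50 values are in μM. Sensitivity enhancement ratio = IC50(0 Gy)/IC50(4 Gy).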

HeLa [14] = test: Induction of cell cycle arrest in human HeLa cells assessed as accumulation at SubG1 phase at 1 uM after 48 hrs by propidium iodide staining based flow cytometric analysis (reference value: 0.8%); assay type: functional
[15] = Toxicity in BALB/c mouse xenografted with human HeLa cells assessed as spleen damage at 4 mg/kg, iv administered for every 3 days for 21 days and measured after 24 hrs post last dose by H and E staining based light microscopic analysis; assay type: organism-based; details: in vivo; method in brief: as §1
HeLa [16] = test: Antimigratory activity in human HeLa cells assessed as inhibition of cell migration at 1 uM after 24 hrs in presence of 4 Gy irradiation by wound healing assay (reference value: 35%); assay type: functional; details: light or radiation study, read-out: INH
Method in brief: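 Wound-healing scratch assay in HeLa cells. Cells were treated without or with 4 Gy X-rays, and wound closure was imaged by phase-contrast microscopy at the indicated times. Migrated cells were counted manually. Mean ± SD of three independent experiments.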

[17] = Toxicity in BALB/c mouse xenografted with human HeLa cells assessed as liver damage at 4 mg/kg, iv administered for every 3 days for 21 days and measured after 24 hrs post last dose in presence of 4 Gy X-ray irradiation by H and E staining based light microscopic analysis; assay type: organism-based; details: in vivo; method in brief: as §1
[18] = Safety index, ratio of IC50 for cytotoxicity against human Ect1/E6E7 cells assessed as reduction in cell viability in presence of 4 Gy irradiation by MTT assay to antiproliferative activity against human HeLa cells assessed as reduction in cell viability preincubated for 12 hrs followed by 4 Gy irradiation and measured after 60 hrs by MTT assay; assay type: toxicity, cell-based; details: Ect1/E6E7 cells versus HeLa cells, read-out: Ratio IC50
Method in brief: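 MTT viability assay on Ect1/E6E7 normal ectocervical cells and HeLa cells, with 0 or 4 Gy X-rays. SER = IC50(0 Gy)/IC50(4 Gy) in the same line; safe index SI4 = IC50 Ect1/E6E7 + 4 Gy divided by IC50 HeLa + 4 Gy.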

HeLa [19] = test: Induction of apoptosis in human HeLa cells assessed as caspase-8 activation at 1 uM using […] as substrate after 12 hrs in presence of 4 Gy X-ray radiation by fluorescence based assay relative to control; assay type: functional
Method in brief: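 Caspase-3 and caspase-8 activities were measured in HeLa cells after 12 h at 1 μM, without or with 4 Gy X-rays. Mean ± SD of three independent experiments.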

[20] = Toxicity in BALB/c mouse xenografted with human HeLa cells assessed as kidney damage by measuring effect on BUN level at 4 mg/kg, iv administered every 3 days for 21 days in presence of 4 Gy X-ray irradiation; assay type: organism-based; details: in vivo; method in brief: as §2
HeLa [21] = test: Induction of cell cycle arrest in human HeLa cells assessed as accumulation at SubG1 phase at 1 uM after 48 hrs in presence of 4 Gy X-ray radiation by propidium iodide staining based flow cytometric analysis (reference value: […]); assay type: functional
[22] = Toxicity in BALB/c mouse xenografted with human HeLa cells assessed as body weight loss at 4 mg/kg, iv administered for every 3 days and measured after 21 days; assay type: organism-based; details: in vivo, 504 h; method in brief: as §4

Nc1nc(N)c2nc3c(nc2n1)-c1cccc2cccc-3c12
Activity (HeLa [1]): Active
Activity [2]: Non-Toxic
Activity [3]: Non-Toxic
Activity [4]: Non-Toxic
Activity (HeLa [5]): Active
Activity [6]: Non-Toxic
Activity (HeLa [7]): 32.3%
Activity (HeLa [8]): 36.2%
Activity (HeLa [9]): Active
Activity (HeLa [10]): Active
selectivity ratio at 12 h [11]: 3.3
Activity [12]: Non-Toxic
Ratio IC50 (HeLa [13]): 3.3
Activity (HeLa [14]): 6.9%
Activity [15]: Non-Toxic
inhibition at 1 µM (HeLa [16]): 81%
Activity [17]: Non-Toxic
selectivity ratio at 60 h [18]: 4.8
Activity (HeLa [19]): 129%
Activity [20]: Non-Toxic
Activity (HeLa [21]): 30.2%
Activity [22]: Non-Toxic
